ChEMBL document CHEMBL1144068, “Synthesis and biological evaluation of analogues of cryptolepine, an alkaloid isolated from the Suriname rainforest” (J Nat Prod, 1999)
Active and inactive are the calls of the source. No cut-off for these calls is given here.

Tested on: M109
Test: Cytotoxicity against mouse M109 cells
Type: functional, cell-based
Conditions: not given
In short: (§1)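 Cell-culture cytotoxicity in a 25-line panel by standard methods. Activity given as IC50 in µM.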

Row | Structure (SMILES) | IC50
1 | COC(=O)c1c2ccccc2nc2c1[nH]c1ccccc12 | < 10000 nM
2 | Cn1c2ccccc2c2c1cc1ccccc1[n+]2C.O=S(=O)([O-])C(F)(F)F | < 10000 nM
3 | C[n+]1c2ccccc2cc2[nH]c3ccccc3c21 [listing 1 of 2 here] | < 1000 nM
4 | C[n+]1c2ccccc2cc2[n-]c3ccccc3c21.Cl [CRYPTOLEPINE HYDROCHLORIDE] | < 1 µg/mL
5 | O=C1OCc2c3ccccc3nc3c4ccccc4n1c23 | < 10000 nM
6 | Cc1c2nc3ccccc3c-2[nH]c2ccccc12 | < 10000 nM
7 | CC(=O)n1c2ccccc2c2c1cc1ccccc1[n+]2C.[Cl-] | < 1000 nM
8 | CC[n+]1c2ccccc2cc2[nH]c3ccccc3c21.[I-] | < 50000 nM

Tested on: A2780
Test: Induction of apoptosis in human A2780 cells overexpressing wild type p53 at >5 X respective cytotoxic IC50 after 24 hrs
Type: functional, cell-based
Conditions: not given
In short: (§2)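 Flow cytometry (FACS) of A2780/p53wt cells after 24 h exposure at increasing multiples of each compound's own IC50, scored for G1 arrest and apoptosis; A2780/mutp53 cells run alongside.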

Row | Structure (SMILES) | Activity
9 | C[n+]1c2ccccc2cc2[nH]c3ccccc3c21 [listing 2 of 2 here] | Dose-dependent effect
10 | CC(=O)n1c2ccccc2c2c1cc1ccccc1[n+]2C.[Cl-] | Dose-dependent effect

Tested on: Saccharomyces cerevisiae
Test: Growth inhibition of Saccharomyces cerevisiae 1353 mutant by yeast bioassay
Type: functional
Conditions: not given

Row | Structure (SMILES) | IC12 [µg/mL]
11 | C[n+]1c2ccccc2cc2[n-]c3ccccc3c21.Cl [CRYPTOLEPINE HYDROCHLORIDE] | 0.6

Tested on: Saccharomyces cerevisiae
Test: Growth inhibition of Saccharomyces cerevisiae 1138 mutant by yeast bioassay
Type: functional
Conditions: not given

Row | Structure (SMILES) | IC12 [µg/mL]
12 | COC(=O)c1c2cc(Br)ccc2nc2c1[nH]c1ccccc12 | 100
13 | C[n+]1c2ccccc2cc2[n-]c3ccccc3c21 [CRYPTOLEPINE] | 0.5
14 | O=C(OCCO)c1c2ccccc2nc2c1[nH]c1ccccc12 | > 400
15 | CCC[n+]1c2ccccc2cc2[nH]c3ccccc3c21.[I-] | 400
16 | COC(=O)c1c2ccccc2nc2c1[nH]c1ccccc12 | 40
17 | Clc1c2ccccc2nc2c1oc1ccccc12 | > 400
18 | CCCC[n+]1c2ccccc2cc2[nH]c3ccccc3c21.[Br-] | > 400
19 | Cn1c2ccccc2c2c1cc1ccccc1[n+]2C.O=S(=O)([O-])C(F)(F)F | 5
20 | CCCCn1c2ccccc2c2c1cc1ccccc1[n+]2C.O=S(=O)([O-])C(F)(F)F | 90
21 | O=c1c2c3ccccc3nc3c4ccccc4n(c(=O)c4c5ccccc5nc5c6ccccc6n1c54)c32 | > 400
22 | O=C(O)c1c2nc3ccccc3c-2[nH]c2ccccc12 | > 400
23 | CC(CO)(CO)NCc1c2ccccc2nc2c1[nH]c1ccccc12 | > 400
24 | C[n+]1c2ccccc2cc2[n-]c3ccccc3c21.Cl [CRYPTOLEPINE HYDROCHLORIDE] | 0.6
25 | OCc1c2ccccc2nc2c1[nH]c1ccccc12 | 125
26 | O=C1OCc2c3ccccc3nc3c4ccccc4n1c23 | 50
27 | CCCn1c2ccccc2c2c1cc1ccccc1[n+]2C.O=S(=O)([O-])C(F)(F)F | 125

Row | Structure (SMILES) | IC12 [µg/mL]
28 | Cc1c2nc3ccccc3c-2[nH]c2ccccc12 | 50
29 | c1ccc2nc3c(cc2c1)[nH]c1ccccc13 [QUINDOLINE] | 150
30 | NC(=O)c1c2cc(Br)ccc2nc2c1[nH]c1ccccc12 | 400
31 | O=C(OCCOC(=O)c1c2ccccc2nc2c1[nH]c1ccccc12)c1c2ccccc2nc2c1[nH]c1ccccc12 | > 400
32 | c1ccc2nc3c(cc2c1)oc1ccccc13 | > 400
33 | CC(=O)n1c2ccccc2c2nc3ccccc3cc21 | 80
34 | C[n+]1c2ccccc2cc2[nH]c3ccccc3c21.[I-] [CRYPTOLEPTINE IODIDE] | 1.5
35 | O=c1c2ccccc2[nH]c2c1oc1ccccc12 | > 400
36 | C[n+]1c2ccccc2cc2oc3ccccc3c21.[I-] | 400
37 | CCn1c2ccccc2c2c1cc1ccccc1[n+]2C.O=S(=O)([O-])C(F)(F)F | 80
38 | O=Cc1c2ccccc2nc2c1[nH]c1ccccc12 | > 400
39 | Ic1c2ccccc2nc2c1oc1ccccc12 | > 400
40 | C=CCn1c2ccccc2c2c1cc1ccccc1[n+]2C.O=S(=O)([O-])C(F)(F)F | 200
41 | c1ccc(Cn2c3ccccc3c3nc4ccccc4cc32)cc1 | > 400
42 | CC(=O)n1c2ccccc2c2c1cc1ccccc1[n+]2C.[Cl-] | 5
43 | CC[n+]1c2ccccc2cc2[nH]c3ccccc3c21.[I-] | 40

Tested on: A-431
Test: Cytotoxicity against human A431 cells
Type: functional, cell-based
Conditions: not given
In short: as §1

Row | Structure (SMILES) | IC50 [nM]
44 | C[n+]1c2ccccc2cc2[nH]c3ccccc3c21 [listing 1 of 2 here] | 340
45 | CC(=O)n1c2ccccc2c2c1cc1ccccc1[n+]2C.[Cl-] | 340

Tested on: A2780
Test: Cell cycle arrest in human A2780 cells overexpressing wild type p53 by accumulation at G1 phase at 5 X respective cytotoxic IC50 after 24 hrs by FACS
Type: functional, cell-based
Conditions: not given
In short: as §2

Row | Structure (SMILES) | Activity
46 | C[n+]1c2ccccc2cc2[nH]c3ccccc3c21 [listing 2 of 2 here] | Active
47 | CC(=O)n1c2ccccc2c2c1cc1ccccc1[n+]2C.[Cl-] | Active

Tested on: Saccharomyces cerevisiae
Test: Growth inhibition of Saccharomyces cerevisiae 1140 mutant by yeast bioassay
Type: functional
Conditions: not given

Row | Structure (SMILES) | IC12 [µg/mL]
48 | C[n+]1c2ccccc2cc2[n-]c3ccccc3c21.Cl [CRYPTOLEPINE HYDROCHLORIDE] | 0.6

Tested on: MLF
Test: Cytotoxicity against MLF cells
Type: cell-based
Conditions: Mus musculus
In short: as §1

Row | Structure (SMILES) | IC50 [nM]
49 | C[n+]1c2ccccc2cc2[nH]c3ccccc3c21 [listing 1 of 2 here] | 4900
50 | CC(=O)n1c2ccccc2c2c1cc1ccccc1[n+]2C.[Cl-] | 4900

Tested on: not listed separately
Test: Cytotoxicity against human OVACR3 cells
Type: functional, cell-based
Conditions: not given
In short: as §1

Row | Structure (SMILES) | IC50 [nM]
51 | C[n+]1c2ccccc2cc2[nH]c3ccccc3c21 [listing 1 of 2 here] | 500
52 | CC(=O)n1c2ccccc2c2c1cc1ccccc1[n+]2C.[Cl-] | 500
